For data set [1], the target named is PDE8A1 (480–820) (Homo sapiens, UniProt O60658). The data set is described as follows: PDE8A inhibition, 3H-cAMP radiometric enzyme assay. Format: biochemical. In a few lines:
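Recombinant PDE8A1 (480–820) was expressed in E. coli BL21 (DE3), denatured in guanidine, refolded, and purified on Ni-NTA, hydroxyapatite, Q-Sepharose and gel filtration. ³H-cAMP (~20,000 cpm/assay) was reacted in Tris-HCl 20 mmol/L pH 7.5, MnCl₂ 10 mmol/L and DTT 1 mmol/L at 25 °C for 15 min. Reactions were stopped with ZnSO₄ then Ba(OH)₂, and supernatant ³H-cAMP was scintillation-counted. IC50 came from nonlinear regression over ≥8 concentrations, with each test run ≥3 times.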

The nature of data set [2]: Metabolic stability in rat liver microsomes. Format: in vitro ADME.

Each structure is given as a SMILES string.

The source of these data is PMC9293670 (Acta Pharmaceutica Sinica. B, 2022).

Sequence of PDE8A1 (480–820) (O60658 480-820): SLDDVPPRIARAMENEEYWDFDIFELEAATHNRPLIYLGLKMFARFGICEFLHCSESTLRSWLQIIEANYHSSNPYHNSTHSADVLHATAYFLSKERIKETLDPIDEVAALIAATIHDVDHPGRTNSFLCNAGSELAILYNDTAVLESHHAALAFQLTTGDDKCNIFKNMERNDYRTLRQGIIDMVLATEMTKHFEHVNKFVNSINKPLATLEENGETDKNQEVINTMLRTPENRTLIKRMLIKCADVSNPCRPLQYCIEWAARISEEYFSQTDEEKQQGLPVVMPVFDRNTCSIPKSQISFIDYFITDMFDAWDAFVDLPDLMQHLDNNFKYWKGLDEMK

For the compound `Nc1nc(Cl)nc2c1ncn2Cc1cc(F)cc(OCC(F)F)c1` [Compound 11], the IC50 in data set [1] was found to be 51 ± 3 nM.

`Nc1nc(Cl)nc2c1ncn2Cc1cc(OCc2ccccc2)cc(OCC(F)F)c1` [Compound 21] had an IC50 in data set [1] of 597 ± 61 nM.

`CC(C)Oc1cc(Cn2cnc3c(N)nc(Cl)nc32)cc(OCC(F)F)c1` [Compound 17] gave a half-maximal inhibitory concentration (IC50) in data set [1] of 5 ± 0.3 nM. This compound registered a half-life in data set [2] of 16 min.

The compound `Nc1nc(Cl)nc2c1ncn2Cc1cc(OCC(F)F)cc(-c2cccnc2)c1` [Compound 23] showed a half-maximal inhibitory concentration (IC50) in data set [1] of 4.8 ± 0.3 nM. This compound also gave a half-life in data set [2] of 39 min.

In data set [1], `COCCOc1cc(Cn2cnc3c(N)nc(Cl)nc32)cc(OCC(F)F)c1` [Compound 20] gave an IC50 of 52 ± 5 nM.

The compound `COc1cc(Cn2cnc3c(N)nc(Cl)nc32)cc(OCC(F)F)c1` [Compound 13] registered an IC50 in data set [1] of 591 ± 11 nM.

As to `Nc1nc(Cl)nc2c1ncn2Cc1cc(OCC(F)F)cc(-c2ccncc2)c1` [Compound 22], the concentration for half-maximal inhibition (IC50) in data set [1] was 3.1 ± 0.2 nM. Also, the half-life in data set [2] is 8 min.

Regarding `CCOc1cc(Cn2cnc3c(N)nc(Cl)nc32)cc(OCC(F)F)c1` [Compound 14], in data set [1], inhibition was half-maximal at 593 ± 69 nM (IC50).

In turn, `Nc1nc(Cl)nc2c1ncn2Cc1cc(OCC(F)F)cc(-c2ccco2)c1` [Compound 25] registered an IC50 in data set [1] of 13 ± 2 nM.

In data set [1], `Nc1nc(Cl)nc2c1ncn2Cc1cc(OCC(F)F)cc(OC2CCC2)c1` [Compound 18] displayed an IC50 of 20 ± 2 nM.

In data set [1], `CC(C)c1cc(Cn2cnc3c(N)nc(Cl)nc32)cc(OCC(F)F)c1` [Compound 16] returned an IC50 of 4.6 ± 0.6 nM. Besides, the half-life in data set [2] came out at 6 min.

Turning to `Nc1nc(Cl)nc2c1ncn2Cc1cc(O)cc(OCC(F)F)c1` [Compound 12], in data set [1], inhibition was half-maximal at 193 ± 17 nM (IC50).

For the compound `Nc1nc(Cl)nc2c1ncn2Cc1cc(OCC(F)F)cc(OCC2CC2)c1` [Compound 19], in data set [1], the IC50 was found to be 40 ± 1 nM.
